According to ChEMBL document CHEMBL3751709, “Concise Synthesis of Spergualin-Inspired Molecules With Broad-Spectrum Antibiotic Activity” (2015):
Values after ≈ are worked out from the molar mass of the structure shown. Active and inactive are the calls of the source. The rule behind the calls is not given here.

What was measured:
Type in all cases: functional
[1] = tested on: Escherichia coli; experiment: Antimicrobial activity against Escherichia coli K-12 MG1655 after 24 hrs by double dilution method
Summary of the method: (§1)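 Double (2-fold) dilution series added to inoculum at OD600 0.1, giving final 256 to 2 μg/mL. H. influenzae was scraped from agar into supplemented BHI medium. Other strains were diluted from an overnight LB culture (37 °C, 200 rpm) into LB. Plates were covered and shaken at 200 rpm, 37 °C, for 24 h before MIC was read. At least two runs in triplicate.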

[2] = tested on: Haemophilus influenzae; experiment: Antimicrobial activity against Haemophilus influenzae ATCC 51907 after 24 hrs by double dilution method; summary of the method: as §1
[3] = tested on: Bacillus anthracis; experiment: Antimicrobial activity against Bacillus anthracis 34F2 Sterne after 24 hrs by double dilution method
[4] = tested on: Bacillus cereus; experiment: Antimicrobial activity against Bacillus cereus ATCC 11778 after 24 hrs by double dilution method; summary of the method: as §1
[5] = tested on: Bacillus subtilis; experiment: Antimicrobial activity against Bacillus subtilis 168 after 24 hrs by double dilution method; summary of the method: as §1
[6] = tested on: Staphylococcus aureus; experiment: Antimicrobial activity against Staphylococcus aureus RN4220 after 24 hrs by double dilution method; summary of the method: as §1
[7] = tested on: Staphylococcus aureus; experiment: Bactericidal activity against Staphylococcus aureus RN4220 8 to 16 ug/ml at after 4 to 24 hrs by time kill assay
Summary of the method: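 Time-kill: 5 mL S. aureus cultures at OD600 0.1 were treated with compound (final 8 to 16 μg/mL) or DMSO. 100 μL was sampled at 0, 4 and 24 h, serially diluted 10-fold in sterile PBS, and 2 μL spotted on LB agar to count CFUs.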

| SMILES | Activity [1] | MIC ([1]; K-12 MG1655, 24 h) [µg/mL] | Activity [2] | MIC ([2]; ATCC 51907, 24 h) [µg/mL] | Activity [3] | MIC [3] | Activity [4] | MIC ([4]; ATCC 11778, 24 h) [µg/mL] | Activity ([5]; subsp. subtilis str. 168) | MIC ([5]; subsp. subtilis str. 168, 24 h) [µg/mL] | Activity [6] | MIC ([6]; RN4220, 24 h) [µg/mL] | Activity [7] [log10CFU] | MIC [1] | MIC [2] | MIC [4] | MIC ([5]; subsp. subtilis str. 168) | MIC [6] |
| --- | --- | --- | --- | --- | --- | --- | --- | --- | --- | --- | --- | --- | --- | --- | --- | --- | --- | --- |
| NCCCCNC(=O)C(c1ccc(Br)cc1)N(Cc1ccccc1)C(=O)CCS (stereo not drawn) | Dose-dependent effect | 32 (≈ 66.9 µM) | Dose-dependent effect | 16 (≈ 33.4 µM) | Dose-dependent effect | 4 µg/mL (≈ 8.36 µM) | Dose-dependent effect | 8 (≈ 16.7 µM) | Dose-dependent effect | 4 (≈ 8.36 µM) | Dose-dependent effect | 8 (≈ 16.7 µM) | >3 | – | – | – | – | – |
| O=Cc1ccc(Br)cc1 | – | – | – | – | – | inactive | – | – | – | – | – | – | – | inactive | inactive | inactive | inactive | inactive |
| CCCC(=O)N(Cc1ccccc1)C(C(=O)NCCCCN)c1ccc(Br)cc1 (stereo not drawn) | – | 256 (≈ 556 µM) | – | 64 (≈ 139 µM) | – | 32 µg/mL (≈ 69.5 µM) | – | 32 (≈ 69.5 µM) | – | 16 (≈ 34.8 µM) | – | 32 (≈ 69.5 µM) | – | – | – | – | – | – |
| CC(C)C1CCC(C(=O)NCC(=O)NCc2ccccc2)CC1 (stereo not drawn) | – | > 128 | – | > 128 | – | > 128 µg/mL | – | > 128 | – | > 128 | – | > 128 | – | – | – | – | – | – |
| CN(C)[C@@H]1C(O)=C(C(N)=O)C(=O)[C@@]2(O)C(O)=C3C(=O)c4c(O)cccc4[C@@](C)(O)[C@H]3C[C@@H]12 [TETRACYCLINE] | – | < 2 | – | < 2 | – | < 2 µg/mL | – | < 2 | – | < 2 | – | < 2 | – | – | – | – | – | – |
| CCC(C)C(=O)NCC(=O)N1CCN(Cc2ccccc2)CC1 (stereo not drawn) | – | > 128 | – | > 128 | – | > 128 µg/mL | – | > 128 | – | > 128 | – | > 128 | – | – | – | – | – | – |
| CC(C)SCC(=O)NCC(=O)NCc1ccccc1 | – | > 128 | – | > 128 | – | > 128 µg/mL | – | > 128 | – | > 128 | – | > 128 | – | – | – | – | – | – |
| N#Cc1ccc(C(=O)N(CCCc2ccccc2)CC(=O)N2CCNCC2)cc1 | – | > 128 | – | > 128 | – | > 128 µg/mL | – | > 128 | – | > 128 | – | > 128 | – | – | – | – | – | – |
| NCCCCNCCCN | – | – | – | – | – | inactive | – | – | – | – | – | – | – | inactive | inactive | inactive | inactive | inactive |
| N=C(N)NCCCC[C@H](O)CC(=O)N[C@@H](O)C(=O)NCCCCNCCCN | – | 50 (≈ 124 µM) | – | – | – | 12.5 µg/mL (≈ 31 µM) | – | 50 (≈ 124 µM) | – | 6.25 (≈ 15.5 µM) | – | 6.25 (≈ 15.5 µM) | – | – | – | – | – | – |
| O=C(O)CCS | – | – | – | – | – | inactive | – | – | – | – | – | – | – | inactive | inactive | inactive | inactive | inactive |
| NCc1ccccc1 | – | – | – | – | – | inactive | – | – | – | – | – | – | – | inactive | inactive | inactive | inactive | inactive |
